Converted amounts (≈) assume the structure as drawn. The source made the active and inactive calls. The calls are words filed in the database; no cut-off is given here.
Key:
HeLa = assay: Cytotoxicity against human HeLa cells assessed as reduction in cell viability after 48 hrs by MTT assay; type: functional, cell-based
Candida albicans [1] = assay: Antifungal activity against fluconazole-resistant Candida albicans at 100 ug/well after 24 hrs by well diffusion assay; type: functional; details: for zone of inhibition at 100 µg/disc: read-out: DIZ
How it was run: (§1)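 Agar well diffusion on Mueller Hinton agar: 17 h cultures swabbed over the surface, wells cut with a cork borer after 10 min. Each well loaded with 10 µl of a 10 mg/mL DMSO stock (100 µg/well), with a DMSO control well. Plates incubated at 37 °C for 24 h. Zone of inhibition diameter measured in mm.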

Staphylococcus aureus [2] = assay: Antibacterial activity against methicillin-resistant Staphylococcus aureus by NCCLS method; type: functional
Candida albicans [3] = assay: Antifungal activity against fluconazole-resistant Candida albicans by NCCLS method; type: functional
SAS = assay: Cytotoxicity against human SAS cells assessed as reduction in cell viability after 48 hrs by MTT assay; type: functional, cell-based
Pseudomonas aeruginosa = assay: Antibacterial activity against Pseudomonas aeruginosa MTCC 201 at 100 ug/well after 24 hrs by well diffusion assay; type: functional
How it was run: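 17 h bacterial cultures swabbed onto Mueller Hinton agar; after 10 min wells were cut with a cork borer and loaded with compound from a 10 mg/mL stock, with a DMSO control. Plates were held at 37 °C for 24 h, and susceptibility was read as the diameter of the zone of inhibition in mm.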

Staphylococcus aureus [4] = assay: Antibacterial activity against methicillin-resistant Staphylococcus aureus at 100 ug/well after 24 hrs by well diffusion assay; type: functional; details: for zone of inhibition at 100 µg/disc: read-out: DIZ; how it was run: as §1

Row | SMILES | IC50 (HeLa) [µM] | zone of inhibition at 100 µg/disc (Candida albicans [1]) [mm] | MIC (Staphylococcus aureus [2]) [µg/mL] | MIC (Candida albicans [3]) [µg/mL] | IC50 (SAS) [µM] | diameter of the inhibition zone (DIZ) (Pseudomonas aeruginosa) | zone of inhibition at 100 µg/disc (Staphylococcus aureus [4]) [mm] | diameter of the inhibition zone (DIZ) (Candida albicans [1]) | diameter of the inhibition zone (DIZ) (Staphylococcus aureus [4]) | zone of inhibition at 100 µg/disc (Pseudomonas aeruginosa; MTCC 201, 24 h, read-out: DIZ) [mm]
1 | COC(=O)CNC(=O)CSC1=CC(=O)c2cccc(OC)c2C1=O | > 100 | 19 | 3.9 (≈ 11.2 µM) | 7.9 (≈ 22.6 µM) | > 100 | inactive | 19 |  |  | 
2 | COC(=O)CCCNC(=O)CSC1=CC(=O)c2cccc(OC)c2C1=O |  |  |  |  |  | inactive | 12 | inactive |  | 
3 | OC(Cn1cncn1)(Cn1cncn1)c1ccc(F)cc1F |  |  |  |  |  | inactive |  | inactive | inactive | 
4 | O=C1C=C(O)C(=O)c2ccccc21 [LAWSONE] | > 100 | 14 | 125 (≈ 718 µM) | 250 (≈ 1440 µM) | > 100 | inactive | 12 |  |  | 
5 | COC(=O)[C@H](Cc1ccccc1)NC(=O)CSC1=CC(=O)c2cccc(OC)c2C1=O | 58 | 17 | 7.8 (≈ 17.7 µM) | 7.8 (≈ 17.7 µM) | 40 | inactive | 15 |  |  | 
6 | COC(=O)CNC(=O)CSC1=C(C)C(=O)c2ccccc2C1=O |  | 22 | 15.6 (≈ 46.8 µM) | 15.6 (≈ 46.8 µM) |  | inactive | 23 |  |  | 
7 | COC(=O)[C@H](C)NC(=O)CSC1=CC(=O)c2cccc(OC)c2C1=O |  |  | 7.8 (≈ 21.5 µM) |  |  | inactive | 15 | inactive |  | 
8 | COC(=O)CCCNC(=O)CSC1=C(OC)C(=O)c2ccccc2C1=O | 24 | 26 | 15.6 (≈ 41.3 µM) | 15.6 (≈ 41.3 µM) | 24.5 | inactive | 26 |  |  | 
9 | COC(=O)[C@H](C)NC(=O)CSC1=C(C)C(=O)c2ccccc2C1=O |  | 26 | 15.6 (≈ 44.9 µM) | 15.6 (≈ 44.9 µM) |  | inactive | 23 |  |  | 
10 | CC[C@H](C)[C@H](NC(=O)CSC1=C(OC)C(=O)c2ccccc2C1=O)C(=O)OC | 82 | 12 | 7.8 (≈ 19.2 µM) | 7.8 (≈ 19.2 µM) | 60 | inactive | 15 |  |  | 
11 | COC(=O)[C@@H](NC(=O)CSC1=CC(=O)c2cccc(OC)c2C1=O)C(C)C | > 100 | 12 | 15.6 (≈ 39.9 µM) | 15.6 (≈ 39.9 µM) | 45 | inactive | 15 |  |  | 
12 | COC(=O)[C@H](C)NC(=O)CSC1=C(OC)C(=O)c2ccccc2C1=O | 39 | 26 | 62.5 (≈ 172 µM) | 62.5 (≈ 172 µM) | 14 | inactive | 19 |  |  | 
13 | COC(=O)[C@H](CC(C)C)NC(=O)CSC1=C(C)C(=O)c2cccc(OC)c2C1=O | > 100 | 25 | 7.8 (≈ 18.6 µM) | 7.8 (≈ 18.6 µM) | 78.5 | inactive | 21 |  |  | 
14 | COC(=O)[C@H](CC(C)C)NC(=O)CSC1=CC(=O)c2cccc(OC)c2C1=O |  | 12 | 7.8 (≈ 19.2 µM) | 7.8 (≈ 19.2 µM) |  | inactive | 11 |  |  | 
15 | COC(=O)[C@H](Cc1ccccc1)NC(=O)CSC1=C(OC)C(=O)c2ccccc2C1=O |  |  | 62.5 (≈ 142 µM) |  |  | inactive | 14 | inactive |  | 
16 | COC(=O)[C@H](C)NC(=O)CSC1=C(C)C(=O)c2cccc(OC)c2C1=O |  | 18 | 125 (≈ 331 µM) | 125 (≈ 331 µM) |  | inactive | 18 |  |  | 
17 | COC(=O)CCCNC(=O)CSC1=C(C)C(=O)c2ccccc2C1=O |  | 12 | 15.6 (≈ 43.2 µM) | 15.6 (≈ 43.2 µM) |  | inactive | 13 |  |  | 
18 | COC(=O)[C@H](CC(C)C)NC(=O)CSC1=C(C)C(=O)c2ccccc2C1=O |  | 20 | 15.6 (≈ 40.1 µM) | 15.6 (≈ 40.1 µM) |  | inactive | 18 |  |  | 
19 | O=C1C=CC(=O)c2c(O)cccc21 |  |  |  |  |  | inactive |  | inactive | inactive | 
20 | COC(=O)CCCNC(=O)CSC1=C(C)C(=O)c2cccc(OC)c2C1=O |  | 21 | 15.6 (≈ 39.9 µM) | 15.6 (≈ 39.9 µM) |  | inactive | 20 |  |  | 
21 | COC(=O)[C@H](Cc1ccccc1)NC(=O)CSC1=C(C)C(=O)c2ccccc2C1=O |  | 16 | 15.6 (≈ 36.8 µM) | 15.6 (≈ 36.8 µM) |  | inactive | 13 |  |  | 
22 | COC(=O)[C@H](CC(C)C)NC(=O)CSC1=C(OC)C(=O)c2ccccc2C1=O | 63 | 19 | 7.8 (≈ 19.2 µM) | 62.5 (≈ 154 µM) | 25.5 | inactive | 21 |  |  | 
23 | CN[C@@H]1[C@H](O[C@H]2[C@H](O[C@H]3[C@H](O)[C@@H](O)[C@H](N=C(N)N)[C@@H](O)[C@@H]3N=C(N)N)O[C@@H](C)[C@]2(O)C=O)O[C@@H](CO)[C@H](O)[C@H]1O [STREPTOMYCIN] |  |  | 3.9 (≈ 6.71 µM) |  |  |  | 24 | inactive |  | 13
24 | COC(=O)[C@@H](NC(=O)CSC1=C(OC)C(=O)c2ccccc2C1=O)C(C)C | 93.5 | 20 | 15.6 (≈ 39.9 µM) | 15.6 (≈ 39.9 µM) | 56 | inactive | 18 |  |  | 
25 | CC1=CC(=O)c2ccccc2C1=O [MENADIONE] | 18 | 11 | 15.6 (≈ 90.6 µM) | 15.6 (≈ 90.6 µM) | 14 | inactive | 11 |  |  | 
26 | COC(=O)[C@@H](NC(=O)CSC1=C(C)C(=O)c2cccc(OC)c2C1=O)C(C)C |  | 13 | 15.6 (≈ 38.5 µM) | 7.8 (≈ 19.2 µM) |  | inactive | 12 |  |  | 
27 | CC[C@H](C)[C@H](NC(=O)CSC1=C(C)C(=O)c2ccccc2C1=O)C(=O)OC |  | 19 | 15.6 (≈ 40.1 µM) | 15.6 (≈ 40.1 µM) |  | inactive | 16 |  |  | 
28 | COC(=O)CNC(=O)CSC1=C(C)C(=O)c2cccc(OC)c2C1=O |  | 21 | 125 (≈ 344 µM) | 125 (≈ 344 µM) |  | inactive | 20 |  |  | 
29 | CC[C@H](C)[C@H](NC(=O)CSC1=C(C)C(=O)c2cccc(OC)c2C1=O)C(=O)OC |  |  |  |  |  | inactive |  | inactive | inactive | 

From ChEMBL document CHEMBL3352332, “Synthesis and SAR study of novel anticancer and antimicrobial naphthoquinone amide derivatives” (Bioorg Med Chem Lett, 2014)
